Data published in ChEMBL document CHEMBL1158804, “Lupane triterpenoids from Maytenus species” (J Nat Prod, 2005).
≈ marks a conversion by molar mass, not a printed value. Calls of active or inactive are those of the source. The rule behind the calls is not given here.

What was measured:
HEp-2 = assay: Cytotoxicity against human Hep2 cells after 48 hrs by MTT assay; type: functional, cell-based; conditions: HEp-2, 48 h
Method in brief: (§1)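 Monolayers are cultured in DMEM with 5% fetal calf serum and 1% penicillin-streptomycin at 37 °C, 5% CO2 and 90% humidity. Exponentially growing cells (2 × 10^4 cells/well) are exposed to a range of compound concentrations for 48 h at 37 °C. Viability is read by colorimetric MTT reduction.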

Vero = assay: Cytotoxicity against african green monkey Vero cells after 48 hrs by MTT assay; type: cell-based; conditions: Chlorocebus sabaeus; method in brief: as §1
Bacillus cereus [1] = assay: Antibacterial activity against Bacillus cereus CECT 496 by broth microdilution method; type: functional
Method in brief: (§2)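 Compounds are dissolved in DMSO. The minimal inhibitory concentration is estimated by broth microdilution.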

HeLa = assay: Cytotoxicity against human HeLa cells after 48 hrs by MTT assay; type: functional, cell-based; method in brief: as §1
Bacillus subtilis [2] = assay: Antibacterial activity against Bacillus subtilis CECT 39 by broth microdilution method; type: functional; method in brief: as §2
Bacillus pumilus [3] = assay: Antibacterial activity against Bacillus pumilus CECT 29 by broth microdilution method; type: functional; method in brief: as §2
[4] = tested on: Mycolicibacterium smegmatis; assay: Antibacterial activity against Mycobacterium smegmatis CECT 3032 up to 40 ug/mL by broth microdilution method; type: functional, organism-based; method in brief: as §2
Candida albicans = assay: Antifungal activity against Candida albicans UBC1 up to 40 ug/mL by broth microdilution method; type: functional, organism-based
Method in brief: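 The yeast is grown on Sabouraud agar at 37 °C. Compounds are dissolved in DMSO, and the minimal inhibitory concentration is estimated by broth microdilution.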

Salmonella = assay: Antibacterial activity against Salmonella sp. CECT 456 up to 40 ug/mL by broth microdilution method; type: functional, organism-based; method in brief: as §2
Priestia megaterium = assay: Antibacterial activity against Bacillus megaterium CECT 44 up to 40 ug/mL by broth microdilution method; type: functional, organism-based; method in brief: as §2
Pseudomonas aeruginosa = assay: Antibacterial activity against Pseudomonas aeruginosa AK 958 up to 40 ug/mL by broth microdilution method; type: functional, organism-based; method in brief: as §2
[5] = tested on: Staphylococcus epidermidis; assay: Antibacterial activity against Staphylococcus epidermidis CECT 232 up to 40 ug/mL by broth microdilution method; type: functional, organism-based; method in brief: as §2
Escherichia coli = assay: Antibacterial activity against Escherichia coli CECT 99 up to 40 ug/mL by broth microdilution method; type: functional, organism-based; method in brief: as §2
[6] = tested on: Staphylococcus saprophyticus; assay: Antibacterial activity against Staphylococcus saprophyticus CECT 235 up to 40 ug/mL by broth microdilution method; type: functional, organism-based; method in brief: as §2
Bacillus subtilis [7] = assay: Antibacterial activity against Bacillus subtilis CECT 39 up to 40 ug/mL by broth microdilution method; type: functional, organism-based; method in brief: as §2
Enterococcus faecalis = assay: Antibacterial activity against Enterococcus faecalis CECT 795 up to 40 ug/mL by broth microdilution method; type: functional, organism-based; method in brief: as §2
Bacillus cereus [8] = assay: Antibacterial activity against Bacillus cereus CECT 496 up to 40 ug/mL by broth microdilution method; type: functional, organism-based; method in brief: as §2
Proteus mirabilis = assay: Antibacterial activity against Proteus mirabilis CECT170 up to 40 ug/mL by broth microdilution method; type: functional, organism-based; method in brief: as §2
Staphylococcus aureus = assay: Antibacterial activity against Staphylococcus aureus ATCC 6538 up to 40 ug/mL by broth microdilution method; type: functional, organism-based; method in brief: as §2
Bacillus pumilus [9] = assay: Antibacterial activity against Bacillus pumilus CECT 29 up to 40 ug/mL by broth microdilution method; type: functional, organism-based; method in brief: as §2

MIC (Bacillus cereus [1]) [µg/mL] | MIC (Bacillus subtilis [2]) [µg/mL] | MIC (Bacillus pumilus [3]) [µg/mL] | Compound | IC50 (HEp-2) [µg/mL] | IC50 (Vero) [µg/mL] | IC50 (HeLa) [µg/mL] | Activity [4] | Activity (Candida albicans) | Activity (Salmonella) | Activity (Priestia megaterium) | Activity (Pseudomonas aeruginosa) | Activity [5] | Activity (Escherichia coli) | Activity [6] | Activity (Bacillus subtilis [7]) | Activity (Enterococcus faecalis) | Activity (Bacillus cereus [8]) | Activity (Proteus mirabilis) | Activity (Staphylococcus aureus) | Activity (Bacillus pumilus [9])
25 (≈ 53.1 µM) | 35 (≈ 74.4 µM) | 20 (≈ 42.5 µM) | C=C(C)[C@@H]1CC[C@]2(C(=O)O)CC[C@]3(C)[C@@H](CC[C@@H]4[C@@]5(C)CCC(=O)C(C)(C)[C@@H]5[C@H](O)C[C@]43C)[C@@H]12 | > 10 | > 10 | > 10 |  |  |  |  |  |  |  |  |  |  |  |  |  | 
 |  |  | C=C(C)[C@@H]1CC[C@]2(CO)CC[C@]3(C)[C@H](CC[C@@H]4[C@@]5(C)CCC(=O)C(C)(C)[C@@H]5CC[C@]43C)[C@@H]12 [BETULONE] | > 10 | > 10 | > 10 | inactive | inactive | inactive | inactive | inactive | inactive | inactive | inactive | inactive | inactive | inactive | inactive | inactive | inactive
 |  |  | C=C(C)[C@@H]1CC[C@]2(C(=O)O)CC[C@]3(C)[C@H](CC[C@@H]4[C@@]5(C)CC[C@@H](O)C(C)(C)[C@@H]5CC[C@]43C)[C@@H]12 [EPIBETULINIC ACID] | 3.1 (≈ 6.79 µM) | > 10 | 2.1 (≈ 4.6 µM) | inactive | inactive | inactive | inactive | inactive | inactive | inactive | inactive | inactive | inactive | inactive | inactive | inactive | inactive
 |  |  | C=C(C)[C@@H]1CC[C@]2(C)CC[C@]3(C)[C@@H](CC[C@@H]4[C@@]5(C)[C@@H](O)C[C@H](O)C(C)(C)[C@@H]5CC[C@]43C)[C@@H]12 [GLOCHIDIOL] | > 10 | > 10 | > 10 | inactive | inactive | inactive | inactive | inactive | inactive | inactive | inactive | inactive | inactive | inactive | inactive | inactive | inactive
 |  |  | C=C(C)[C@@H]1CC[C@]2(C)CC[C@]3(C)[C@@H](CC[C@@H]4[C@@]5(C)C=CC(=O)C(C)(C)[C@@H]5CC[C@]43C)[C@@H]12 [GLOCHIDONE] | > 10 | > 10 | > 10 | inactive | inactive | inactive | inactive | inactive | inactive | inactive | inactive | inactive | inactive | inactive | inactive | inactive | inactive
 |  |  | C=C(C)[C@@H]1CC[C@]2(C)CC[C@]3(C)[C@@H](CC[C@@H]4[C@@]5(C)[C@H](O)CC(=O)C(C)(C)[C@@H]5CC[C@]43C)[C@@H]12 [GLOCHIDONOL] | < 10 | < 10 | < 10 | inactive | inactive | inactive | inactive | inactive | inactive | inactive | inactive | inactive | inactive | inactive | inactive | inactive | inactive
 |  |  | C=C(C)[C@@H]1CC[C@]2(C)CC[C@]3(C)[C@H](CC[C@@H]4[C@@]5(C)CCC(=O)C(C)(C)[C@@H]5CC[C@]43C)[C@@H]12 [LUPENONE] | > 10 | > 10 | > 10 | inactive | inactive | inactive | inactive | inactive | inactive | inactive | inactive | inactive | inactive | inactive | inactive | inactive | inactive
 |  |  | C=C(C)[C@@H]1CC[C@]2(C)CC[C@]3(C)[C@H](CC[C@@H]4[C@@]5(C)CC[C@H](O)C(C)(C)[C@@H]5CC[C@]43C)[C@@H]12 [LUPEOL] | > 10 | > 10 | > 10 | inactive | inactive | inactive | inactive | inactive | inactive | inactive | inactive | inactive | inactive | inactive | inactive | inactive | inactive
 |  |  | CC(=O)[C@@H]1CC[C@]2(CO)CC[C@]3(C)[C@@H](CC[C@@H]4[C@@]5(C)CC[C@H](O)C(C)(C)[C@@H]5CC[C@]43C)[C@@H]12 [MESSAGENIN] | > 10 | > 10 | > 10 | inactive | inactive | inactive | inactive | inactive | inactive | inactive | inactive | inactive | inactive | inactive | inactive | inactive | inactive
 |  |  | C=C(C)[C@@H]1CC[C@]2(C)CC[C@]3(C)[C@@H](C[C@@H](O)[C@@H]4[C@@]5(C)[C@H](O)C[C@H](O)C(C)(C)[C@@H]5CC[C@]43C)[C@@H]12 [NEPETICIN] | < 10 | < 10 | < 10 | inactive | inactive | inactive | inactive | inactive | inactive | inactive | inactive | inactive | inactive | inactive | inactive | inactive | inactive
 |  |  | C=C(C)[C@@H]1CC[C@@]2(C)[C@H]1[C@@H]1CC[C@@H]3[C@@]4(C)CCC(=O)C(C)(C)[C@@H]4[C@H](O)C[C@@]3(C)[C@]1(C)C[C@@H]2O [RESINONE] | > 10 | > 10 | > 10 | inactive | inactive | inactive | inactive | inactive | inactive | inactive | inactive | inactive | inactive | inactive | inactive | inactive | inactive
 |  |  | C=C(C)[C@@H]1CC[C@]2(C)CC[C@]3(C)[C@@H](C[C@@H](O)[C@@H]4[C@@]5(C)CCC(=O)C(C)(C)[C@@H]5CC[C@]43C)[C@@H]12 [RIGIDENOL] | > 10 | > 10 | > 10 | inactive | inactive | inactive | inactive | inactive | inactive | inactive | inactive | inactive | inactive | inactive | inactive | inactive | inactive
